Assay results published in ChEMBL document CHEMBL4680241, “Structure-activity relationships of triazole-benzodioxine inhibitors of cathepsin X” (Eur J Med Chem, 2020).
The source made the active and inactive calls. The rule behind the calls is not given here.

What was measured:
PC-3 [1] = assay: Cytotoxicity against human PC-3 cells assessed as reduction in cell viability at 20 uM after 24 to 48 hrs by MTS assay; type: functional, cell-based; settings: time 24-48 hrs
Outline: (§1)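 PC-3 cells seeded at 6.5×10^4 cells/mL in Advanced DMEM/F-12 with 10% FBS and exposed to compound at 10 or 20 µM for 24 h or 48 h. Means ± SD of three independent assays, each in triplicate.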

Cathepsin S [2] = molecular target: T1, Cathepsin S (Homo sapiens, UniProt P25774); assay: Inhibition of human cathepsin S expressed in Pichia pastoris using Z-VVR-AMC as substrate by fluorescence assay
Outline: (§2)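 Cathepsin S expressed in P. pastoris, assayed in 100 mM phosphate buffer pH 6.5 containing 5 mM cysteine, 1.5 mM EDTA and 0.1% PEG 8000 after 5 min activation at 37 °C. Substrate was fluorogenic Z-VVR-AMC.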
Target sequence in this assay (P25774 whole entry): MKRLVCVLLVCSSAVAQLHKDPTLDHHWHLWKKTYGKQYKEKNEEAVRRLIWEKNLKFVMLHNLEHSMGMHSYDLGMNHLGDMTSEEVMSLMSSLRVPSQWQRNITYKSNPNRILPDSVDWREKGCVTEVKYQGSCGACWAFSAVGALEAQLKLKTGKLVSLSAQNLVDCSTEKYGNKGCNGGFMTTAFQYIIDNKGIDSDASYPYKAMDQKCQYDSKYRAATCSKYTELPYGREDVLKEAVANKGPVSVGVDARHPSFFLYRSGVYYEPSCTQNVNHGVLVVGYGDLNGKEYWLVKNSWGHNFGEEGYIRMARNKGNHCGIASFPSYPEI

Cathepsin S [3] = molecular target: T1, Cathepsin S; assay: Inhibition of human cathepsin S expressed in Pichia pastoris at 100 uM using Z-VVR-AMC as substrate by fluorescence assay relative to control; outline: as §2
Target sequence in this assay (P25774 115-331 limits assumed): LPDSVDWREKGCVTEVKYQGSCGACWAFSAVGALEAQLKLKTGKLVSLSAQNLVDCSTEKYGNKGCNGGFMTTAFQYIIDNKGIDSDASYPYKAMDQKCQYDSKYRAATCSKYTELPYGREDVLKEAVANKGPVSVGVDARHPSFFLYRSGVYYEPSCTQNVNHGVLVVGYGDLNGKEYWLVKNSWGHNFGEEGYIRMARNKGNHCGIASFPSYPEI

Cathepsin Z [4] = molecular target: T2, Cathepsin Z (Homo sapiens, UniProt Q9UBR2); assay: Inhibition of human cathepsin X expressed in Pichia pastoris assessed as residual activity using Abz-FEK(Dnp)-OH as substrate incubated for 30 to 45 mins by fluorescence assay
T2 sequence (Q9UBR2 whole entry): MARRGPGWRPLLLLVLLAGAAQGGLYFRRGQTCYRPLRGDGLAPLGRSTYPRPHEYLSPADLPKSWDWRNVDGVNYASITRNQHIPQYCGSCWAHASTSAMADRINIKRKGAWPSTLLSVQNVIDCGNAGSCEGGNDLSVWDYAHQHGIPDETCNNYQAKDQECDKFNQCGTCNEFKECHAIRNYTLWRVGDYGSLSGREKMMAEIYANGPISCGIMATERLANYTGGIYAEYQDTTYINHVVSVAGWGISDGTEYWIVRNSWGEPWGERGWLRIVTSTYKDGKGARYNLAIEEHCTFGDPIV

Cathepsin Z [5] = molecular target: T2, Cathepsin Z; assay: Inhibition of human cathepsin X expressed in Pichia pastoris assessed as residual activity at 50 uM using Abz-FEK(Dnp)-OH as substrate incubated for 30 to 45 mins by fluorescence assay relative to control; settings: time 30-45 min
Outline: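 Substrate was Abz-FEK(Dnp)-OH at 3.25 µM final, compound at 50 µM final. Fluorescence (ex 320/em 420 nm) was followed continuously for 30-45 min at 37 °C. Activity was taken from rates relative to no-compound velocity. Two experiments in duplicate.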

PC-3 [6] = assay: Antimigratory activity against human PC-3 cells at 10 uM up to 72 hrs by xCELLigence based RTCA analysis relative to control; type: functional; settings: dose 20 µM; time hrs <=72; in the assay text read “at 20 uM” for “at 10 uM”
Outline: (§3)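 PC-3 cells grown in Advanced DMEM/F-12 (1:1) with 10% FBS, L-glutamine and penicillin/streptomycin. Fibronectin-coated (10 μg/mL) xCELLigence CIM plates held 2 × 10⁴ cells per well. Compound at 10 or 20 μM was added to complete medium (lower chamber) or serum-free medium (upper chamber), with 0.1% DMSO as control. Cell index was read every 15 min for 72 h. Migration was taken as the slope of the curve over a selected interval, normalized to DMSO-treated cells. Means ± SD, two independent assays in duplicate or triplicate.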

[7] = molecular target: Cathepsin B (Homo sapiens) (UniProt P07858); assay: Inhibition of human cathepsin B expressed in Escherichia coli at 100 uM using Abz-GIVRAK(Dnp)-OH as substrate by fluorescence assay relative to control
Outline: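 Cathepsin B exopeptidase activity: recombinant enzyme from E. coli in 60 mM acetate buffer pH 5.0 with 5 mM cysteine, 1.5 mM EDTA and 0.1% PEG 8000, activated 5 min at 37 °C. Fluorogenic substrate Abz-GIVRAK(Dnp)-OH.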

[8] = molecular target: Procathepsin L (Homo sapiens) (UniProt P07711); assay: Inhibition of human cathepsin L expressed in Escherichia coli at 100 uM using Z-FR-AMC as substrate by fluorescence assay relative to control
Chain of Procathepsin L (Homo sapiens) (P07711 114-333 limits assumed): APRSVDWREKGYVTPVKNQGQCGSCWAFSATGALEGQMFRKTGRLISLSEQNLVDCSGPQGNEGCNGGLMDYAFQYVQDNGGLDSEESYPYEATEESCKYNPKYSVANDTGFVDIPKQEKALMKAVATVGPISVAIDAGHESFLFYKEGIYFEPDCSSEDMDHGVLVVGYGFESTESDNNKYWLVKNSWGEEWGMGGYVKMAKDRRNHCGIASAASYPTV

PC-3 [9] = assay: Cytotoxicity against human PC-3 cells assessed as reduction in cell viability at 10 uM after 24 to 48 hrs by MTS assay; type: functional, cell-based; settings: time 24-48 hrs; outline: as §1
PC-3 [10] = assay: Antimigratory activity against human PC-3 cells at 20 uM up to 72 hrs by xCELLigence based RTCA analysis; type: functional, cell-based; settings: time hrs <=72; outline: as §3

SMILES | Activity (Cathepsin Z [5]) | other results
N#CCn1ccnc1SCC(=O)c1ccc2c(c1)OCCO2 | 12% | Activity (PC-3 [1]): inactive; IC50 (Cathepsin S [2]): 241 µM; inhibition (Cathepsin S [3]): 30%; IC50 (Cathepsin Z [4]): 7.13 µM; Activity (PC-3 [6]): 21%; inhibition [7]: 30%; inhibition [8]: 30%
CC(C)n1cnnc1SCC(=O)c1ccc(O)cc1 | 73% | 
CC(C)n1cnnc1SCC(=O)c1ccc(Br)cc1 | 77% | 
N#Cc1ccc(-n2cnnc2SCC(=O)c2ccc3c(c2)OCCO3)cc1 | 20% | Activity (PC-3 [1]): Active; Activity (PC-3 [9]): inactive; IC50 (Cathepsin Z [4]): 12.4 µM
O=C(CSc1nc(-c2ccncc2)n[nH]1)c1ccc2c(c1)OCCO2 | 33% | 
CC(C)n1cnnc1SCC(O)c1ccc2c(c1)OCCO2 (configuration not stated) | 98% | 
CC(C)n1cnnc1SCC(=O)c1ccccc1 | 100% | 
CC(C)n1cnnc1SCC(=O)c1ccc2c(c1)OCCO2 | 15% | Activity (PC-3 [1]): inactive; IC50 (Cathepsin Z [4]): 11.5 µM
Cn1cnnc1SCC(=O)c1ccc2c(c1)OCCO2 | 17% | Activity (PC-3 [1]): inactive; IC50 (Cathepsin Z [4]): 11.8 µM; Activity (PC-3 [10]): inactive
COc1ccc(C(=O)CSc2nncn2C(C)C)cc1 | 66% | 
O=C(CSc1cccs1)c1ccc2c(c1)OCCO2 | 39% | 
Cc1n[nH]c(SCC(=O)c2ccc3c(c2)OCCO3)n1 | 28% | 
Cn1ccnc1SCC(=O)c1ccc2c(c1)OCCO2 | 15% | Activity (PC-3 [1]): inactive; Activity (PC-3 [9]): inactive; IC50 (Cathepsin Z [4]): 9.54 µM
CC(C)n1cnnc1SCC(=O)c1cccc([N+](=O)[O-])c1 | 100% | 
O=C(CSc1nc(C2CCCCC2)n[nH]1)c1ccc2c(c1)OCCO2 | 30% | 
O=C(CSc1nc(C2CCCCC2)nn1C(=O)C1CCCCC1)c1ccc2c(c1)OCCO2 | 43% | 
O=C(CSc1nncn1-c1cccnc1)c1ccc2c(c1)OCCO2 | 22% | 
CC(C)n1cnnc1SCC(=O)c1ccc(N(C)C)cc1 | 41% | 
O=C(CSc1nccs1)c1ccc2c(c1)OCCO2 | 22% | 
CCOC(=O)COc1ccc(C(=O)CSc2nncn2C(C)C)cc1 | 60% | 
CCn1cnnc1SCC(=O)c1ccc2c(c1)OCCO2 | 24% | 
O=C(CSc1nc(-c2ccccc2)n[nH]1)c1ccc2c(c1)OCCO2 | 37% | 
CC(C)n1cnnc1SCC(=O)c1c[nH]c2ccccc12 | 27% | 
CC(C)Oc1ccc(C(=O)CSc2nncn2C(C)C)cc1 | 63% | 

Continued, in another order:

Activity (Cathepsin Z [5]) | SMILES | other results
49% | COc1ccccc1C(=O)CSc1nncn1C(C)C | 
48% | O=C(CSc1ccccc1)c1ccc2c(c1)OCCO2 | 
85% | CC(C)n1cnnc1SCC(=O)c1ccc(OCC(=O)O)cc1 | 
36% | Cn1nnnc1SCC(=O)c1ccc2c(c1)OCCO2 | 
62% | Cc1[nH]c2ccccc2c1C(=O)CSc1nncn1C(C)C | 
23% | O=C(CSc1nnc[nH]1)c1ccc2c(c1)OCCO2 | 
55% | CN(C)c1ccc(-n2cnnc2SCC(=O)c2ccc3c(c2)OCCO3)cc1 | 
71% | O=C(COc1nnc[nH]1)c1ccc2c(c1)OCCO2 | 
90% | CC(C)n1cnnc1SCC(N)c1ccc2c(c1)OCCO2 (configuration not stated) | 
69% | CC(C)n1cnnc1SCC(=O)c1ccc(OCC#N)cc1 | 
17% | O=C(CSc1ncc[nH]1)c1ccc2c(c1)OCCO2 | Activity (PC-3 [1]): inactive; IC50 (Cathepsin Z [4]): 13.6 µM
92% | CC(C)n1cnnc1SCC(=O)c1ccc(C#N)cc1 | 
80% | CC(C)n1cnnc1SCC(=O)C(C)(C)C | 
73% | COc1cccc(C(=O)CSc2nncn2C(C)C)c1 | 
35% | NC(=O)c1ccc(-n2cnnc2SCC(=O)c2ccc3c(c2)OCCO3)cc1 | 
24% | CC(C)n1cnnc1SCC(=O)c1ccc2c(c1)OCO2 | 
90% | CO/N=C(\CSc1nncn1C(C)C)c1ccc2c(c1)OCCO2 | 
75% | Cc1ccc(C(=O)CSc2nncn2C(C)C)cc1 | 
